Legend:
[1] = molecular target: T1, Protein farnesyltransferase (Homo sapiens, UniProt P49354+P49356); assay: In vitro inhibition of Farnesyltransferase; type: protein-complex assay
How it was run: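 Partially purified FTase from human Burkitt lymphoma (Daudi) cells, incubated with [³H]FPP and recombinant H-Ras-CVLS for 30 min at 37 °C.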

[2] = molecular target: Geranylgeranyl transferase type I (Homo sapiens, UniProt P49354+P53609); assay: In vitro inhibition of Geranylgeranyl transferase type I; type: protein-complex assay
How it was run: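 Partially purified GGTase I from human Burkitt lymphoma (Daudi) cells, incubated for 30 min at 37 °C.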

[3] = molecular target: T1, Protein farnesyltransferase; assay: Inhibition of human Burkitt lymphoma (Daudi) cell farnesyltransferase; settings: target entry is the homologue from another species

SMILES: Cc1cccc(-c2ccc(NC[C@@H](N)CS)cc2)c1
- IC50 [1]: 0.71 µM
- IC50 [2]: > 100 µM

SMILES: COc1cc(NC[C@@H](N)CS)ccc1-c1cccc(C(=O)O)c1
- IC50 [1]: 0.04 µM
- IC50 [2]: 43.6 µM

SMILES: N[C@@H](CS)CNc1ccc(-c2ccccc2C(=O)O)cc1
- IC50 [2]: 140 µM
- IC50 [3]: 0.543 µM

SMILES: N[C@@H](CS)CNc1ccc(-c2cccc(C(=O)O)c2)cc1
- IC50 [1]: 0.114 µM
- IC50 [2]: 100 µM

SMILES: COC(=O)c1cccc(-c2ccc(NC[C@@H](N)CS)cc2)c1
- IC50 [1]: 0.917 µM
- IC50 [2]: > 100 µM

SMILES: CC[C@H](C)[C@H](NC(=O)[C@@H](NC(=O)[C@@H](N)CS)C(C)C)C(=O)N[C@@H](CCSC)C(=O)O
- IC50 [1]: 0.2 µM

SMILES: N[C@@H](CS)CNc1ccc(-c2ccccc2)cc1
- IC50 [1]: 1.07 µM
- IC50 [2]: > 100 µM

SMILES: N[C@@H](CS)C(=O)NCc1cccc(-c2cccc(C(=O)O)c2)c1
- IC50 [1]: 100 µM
- IC50 [2]: > 100 µM

SMILES: CSCC[C@H](NC(=O)c1ccc(NC(=O)[C@@H](N)CS)cc1)C(=O)O
- IC50 [1]: 0.15 µM

SMILES: N[C@@H](CS)C(=O)Nc1ccc(-c2cccc(C(=O)O)c2)cc1
- IC50 [1]: 13.5 µM
- IC50 [2]: 100 µM

SMILES: N[C@@H](CS)CNCc1cccc(-c2cccc(C(=O)O)c2)c1
- IC50 [1]: 11 µM
- IC50 [2]: 35 µM

SMILES: N[C@@H](CS)CNc1ccc(-c2ccc(C(=O)O)cc2)cc1
- IC50 [2]: > 100 µM

Reference: ChEMBL document CHEMBL1129288, “Design and synthesis of non-peptide Ras CAAX mimetics as potent farnesyltransferase inhibitors” (J Med Chem, 1996)
